Values after ≈ are worked out from the molar mass of the structure shown.
Assays:
[1] = Aqueous solubility at pH 3.2; assay type: physicochemical; settings: aqueous solution
Outline: (§1)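 Thermodynamic solubility from a slurry. Sonicated 20 min at room temperature, 10 min at 50 °C, then 10 min at room temperature, and agitated at least two days at room temperature. Residual solid was checked for crystallinity by polarized light microscopy. Slurry centrifuged 15,000 rpm at 20 °C for 20 min. Supernatant assayed by HPLC and its pH measured. Values are typically means of two measurements.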

[2] = Aqueous solubility at pH 2.5; assay type: physicochemical; settings: aqueous solution; outline: as §1
[3] = Chemical stability assessed as compound remaining in DMSO after 8 hrs; assay type: physicochemical; settings: read-out: Stability
Outline: (§2)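 Compound held 8 h at room temperature in DMSO or in pH 7.4 buffer. Percent remaining determined by LC/MS.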

[4] = Chemical stability assessed as compound remaining in aqueous buffer at pH 7.4 after 8 hrs; assay type: physicochemical; settings: read-out: Stability; outline: as §2
[5] = Aqueous solubility at pH 3.5; assay type: physicochemical; settings: aqueous solution; outline: as §1
[6] = Permeability across MDCK cells; assay type: ADME, cell-based, Canis lupus familiaris; settings: dog, read-out: permeability
[7] = Oral bioavailability in Sprague-Dawley rat at 10 mg/kg; assay type: ADME, organism-based; settings: in vivo
Outline: (§3)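 Male Sprague–Dawley rats (n = 3) dosed orally, prodrug at a dose equivalent to 10 mg/kg of parent, compared with an equivalent oral dose of parent. Parent levels measured in plasma; AUC_INF derived from the plasma profile. Bioavailability is expressed with respect to the parent compound.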

[8] = Aqueous solubility at pH 7.8; assay type: physicochemical; settings: aqueous solution; outline: as §1
[9] = AUC (0 to infinity) in Sprague-Dawley rat at 10 mg/kg, po; assay type: ADME, organism-based; parameters: time infinity, dose 10 mg/kg, route oral; settings: plasma; outline: as §3
[10] = Half life in Sprague-Dawley rat at 5 mg/kg, iv; assay type: ADME, organism-based; parameters: dose 5 mg/kg, route intravenous; settings: in vivo
Outline: (§4)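 Male Sprague–Dawley rats (n = 3) dosed iv, prodrug at a dose equivalent to 5 mg/kg of parent, compared with an equivalent iv dose of parent. Plasma profiles of both prodrug and released parent were determined, giving AUC_INF and elimination half-life.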

[11] = AUC (0 to infinity) in Sprague-Dawley rat at 5 mg/kg, iv; assay type: ADME, organism-based; parameters: time infinity, dose 5 mg/kg, route intravenous; settings: plasma; outline: as §4

SMILES	solubility [1] [µg/mL]	remaining at 8 h [3] [%]	remaining at 8 h [4] [%]	also measured
CC(C)C(=O)OCn1cc(CCNc2ncnc3ccsc23)s/c1=N\C(=O)Nc1cccc(Cl)c1	170 (≈ 320 µM)	–	–	–
CC(=O)OCn1cc(CCNc2ncnc3ccsc23)s/c1=N\C(=O)Nc1cccc(Cl)c1	–	100	100	solubility [2]: 120 µg/mL (≈ 239 µM)
O=C(/N=c1\sc(CCNc2ncnc3ccsc23)cn1COC(=O)CC1CCNCC1)Nc1cccc(Cl)c1	–	100	100	solubility [5]: 2500 µg/mL (≈ 4270 µM)
CC(C)(C)C(=O)OCn1cc(CCNc2ncnc3ccsc23)s/c1=N\C(=O)Nc1cccc(Cl)c1	280 (≈ 514 µM)	100	100	–
CNCC(=O)OCn1cc(CCNc2ncnc3ccsc23)s/c1=N\C(=O)Nc1cccc(Cl)c1	–	0	0	–
O=C(/N=c1\sc(CCNc2ncnc3ccsc23)cn1COC(=O)C1CCNCC1)Nc1cccc(Cl)c1	–	84	52	–
O=C(/N=c1\sc(CCNc2ncnc3ccsc23)cn1COP(=O)(O)O)Nc1cccc(Cl)c1	–	100	100	Papp [6]: < 1 ×10⁻⁶ cm/s; bioavailability [7]: 44%; solubility [8]: 4700 µg/mL (≈ 8690 µM); AUC(0-inf) [9]: 2200 ng·h/mL; half-life [10]: 0.5 h; AUC(0-inf) [11]: 1910 ng·h/mL
CS(=O)(=O)O.O=C(Nc1cccc(Cl)c1)Nc1ncc(CCNc2ncnc3ccsc23)s1 [SNS-314 MESYLATE]	14	–	–	bioavailability [7]: 72%; AUC(0-inf) [9]: 3650 ng·h/mL; half-life [10]: 2.1 h; AUC(0-inf) [11]: 2090 ng·h/mL
